Measured values: ChEMBL document CHEMBL1143007, “Synthesis and evaluation of 4/5-hydroxy-2,3-diaryl(substituted)-cyclopent-2-en-1-ones as cis-restricted analogues of combretastatin A-4 as novel anticancer agents” (J Med Chem, 2007)
≈ marks a conversion by molar mass, not a printed value.

Tests used:
[1] = Cytotoxicity against human Hep2 cells after 72 hrs by MTT assay; format: cell-based, HEp-2; settings: Homo sapiens, HEp-2, 72 h; read-out: IC50
How it was run: (§1)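 MTT assay. Cells seeded at 5000-10 000 per well and incubated at 37 °C in CO₂ with compound at 1-100 µg/mL in triplicate wells for 72 h, then MTT added. Absorbance read at 540 nm; % cytotoxicity = 100 × (1 − treated/control). IC50 obtained by nonlinear regression; NA means IC50 above 100 µg/mL.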

[2] = system: KB; test: Cytotoxicity against human KB cells after 72 hrs by MTT assay; format: cell-based; settings: Homo sapiens, KB, 72 h; read-out: IC50; how it was run: as §1
[3] = system: DU-145; test: Cytotoxicity against human DU145 cells after 72 hrs by MTT assay; format: cell-based; settings: Homo sapiens, DU-145, 72 h; read-out: IC50; how it was run: as §1
[4] = system: HT-29; test: Cytotoxicity against human HT29 cells after 72 hrs by MTT assay; format: cell-based; settings: Homo sapiens, HT-29, 72 h; read-out: IC50; how it was run: as §1
[5] = Cytotoxicity against human ECV304 cells after 72 hrs by MTT assay; format: cell-based, ECV-304; settings: Homo sapiens, ECV-304, 72 h; read-out: IC50; how it was run: as §1
[6] = system: MIA PaCa-2; test: Cytotoxicity against human MiaPaCa2 cells after 72 hrs by MTT assay; format: cell-based; settings: Homo sapiens, MIA PaCa-2, 72 h; read-out: IC50; how it was run: as §1
[7] = system: HEK293; test: Cytotoxicity against human HEK293 cells after 72 hrs by MTT assay; format: cell-based; settings: Homo sapiens, HEK293, 72 h; read-out: IC50; how it was run: as §1
[8] = Cytotoxicity against human PA1 cells after 72 hrs by MTT assay; format: cell-based, PA-1; settings: Homo sapiens, PA-1, 72 h; read-out: IC50; how it was run: as §1
[9] = system: L132; test: Cytotoxicity against human L132 cells after 72 hrs by MTT assay; format: cell-based; settings: Homo sapiens, L132, 72 h; read-out: IC50; how it was run: as §1

SMILES | IC50 [1] [µg/mL] | IC50 [2] [µg/mL] | IC50 [3] [µg/mL] | IC50 [4] [µg/mL] | IC50 [5] [µg/mL] | IC50 [6] [µg/mL] | IC50 [7] [µg/mL] | IC50 [8] [µg/mL] | IC50 [9] [µg/mL]
COc1ccc(OC)c(C2=C(c3cc(OC)c(OC)c(OC)c3)/C(=N\O)CC2O[Si](C)(C)C(C)(C)C)c1 (configuration not stated) | 7 (≈ 13.2 µM) | > 100 | > 100 | 50 (≈ 94.4 µM) | 6 (≈ 11.3 µM) | 1 (≈ 1.89 µM) | 7 (≈ 13.2 µM) | 8.5 (≈ 16 µM) | > 100
COc1ccc(OC)c(C2=C(c3cc(OC)c(OC)c(OC)c3)C(=O)CC2O)c1 (configuration not stated) | > 100 | > 100 | > 100 | > 100 | > 100 | > 100 | > 100 | > 100 | > 100
COc1ccc(C2=C(c3cc(OC)c(OC)c(OC)c3)CC(O[Si](C)(C)C(C)(C)C)C2=O)cc1[N+](=O)[O-] (configuration not stated) | > 100 | > 100 | > 100 | > 100 | > 100 | > 100 | > 100 | > 100 | > 100
COc1cc(C2=C(c3cc(C)c(OC)c(C)c3)C(O[Si](C)(C)C(C)(C)C)CC2=O)cc(OC)c1OC (configuration not stated) | 26 (≈ 50.7 µM) | 40 (≈ 78 µM) | > 100 | 10 (≈ 19.5 µM) | 15 (≈ 29.3 µM) |  | 29 (≈ 56.6 µM) | 32 (≈ 62.4 µM) | > 100
CC(=O)OC1C/C(=N/O)C(c2ccccc2)=C1c1ccccc1 (configuration not stated) | > 100 | 9 (≈ 29.3 µM) | > 100 | > 100 | > 100 | 4.5 (≈ 14.6 µM) | 92.3 (≈ 300 µM) | > 100 | > 100
COc1cc(C2=C(c3ccc(OCC(=O)[O-])cc3)C(O)CC2=O)cc(OC)c1OC.[Na+] (configuration not stated) | > 100 | > 100 | > 100 |  |  | > 100 | > 100 |  | 
COc1ccc(C2=C(c3cc(OC)c(OC)c(OC)c3)/C(=N\O)CC2O)cc1O (configuration not stated) | < 1 | 10 (≈ 24.9 µM) | 23 (≈ 57.3 µM) | 9 (≈ 22.4 µM) | > 100 | > 100 | > 100 | 3.7 (≈ 9.22 µM) | 8 (≈ 19.9 µM)
COc1ccc(C2=C(c3cc(OC)c(OC)c(OC)c3)/C(=N\O)C(O)C2)cc1F (configuration not stated) | < 1 | < 1 | 10 (≈ 24.8 µM) | < 1 | 43 (≈ 107 µM) | 94 (≈ 233 µM) | > 100 | > 100 | < 1
COc1cc(C2=C(c3ccc(SC)cc3)CC(O)/C2=N/O)cc(OC)c1OC (configuration not stated) | < 1 | 15 (≈ 37.4 µM) | 2.5 (≈ 6.23 µM) | 36 (≈ 89.7 µM) | 57 (≈ 142 µM) | 40 (≈ 99.6 µM) | 27 (≈ 67.3 µM) | 25.3 (≈ 63 µM) | > 100
COc1cc(C2=C(c3cc(C)c(OC)c(C)c3)C(OC(C)=O)C/C2=N/O)cc(OC)c1OC (configuration not stated) | > 100 | > 100 | > 100 | > 100 | > 100 | > 100 | > 100 | > 100 | > 100
COc1cc(C2=C(c3cc(C)c(OC)c(C)c3)C(OC(C)=O)CC2=O)cc(OC)c1OC (configuration not stated) | > 100 | > 100 | > 100 | > 100 | > 100 | > 100 | > 100 | > 100 | > 100
COc1ccc(C2=C(c3cc(OC)c(OC)c(OC)c3)/C(=N\O)CC2O)cc1 (configuration not stated) | > 100 |  | 34.2 (≈ 88.9 µM) | 15 (≈ 38.9 µM) | > 100 | > 100 | > 100 | 2.35 (≈ 6.1 µM) | 11 (≈ 28.5 µM)
COc1ccc(C2=C(c3cc(OC)c(OC)c(OC)c3)CC(O)C2=O)cc1N (configuration not stated) | 16 (≈ 41.5 µM) | < 1 | 41 (≈ 106 µM) | < 1 | > 100 | > 100 | > 100 | 20 (≈ 51.9 µM) | 54 (≈ 140 µM)
COc1ccc(C2=C(c3cc(OC)c(OC)c(OC)c3)/C(=N\O)CC2OC(C)=O)cc1O (configuration not stated) | > 100 | < 1 | 23 (≈ 51.9 µM) | < 1 | > 100 | < 1 | > 6.06 | < 1 | < 1
COc1ccc(C2=C(c3cc(OC)c(OC)c(OC)c3)C(=O)C(O)C2)cc1OC(C)C (configuration not stated) | > 100 | > 100 | > 100 | > 100 | > 100 | > 100 | > 100 | > 100 | > 100
COc1ccc(C2=C(c3cc(OC)c(OC)c(OC)c3)CC(O)C2=O)cc1[N+](=O)[O-] (configuration not stated) | > 100 | > 100 | > 100 | > 100 | > 100 | > 100 | > 100 | > 100 | > 100
COc1cc(C2=C(c3cc(C)c(OC)c(C)c3)C(O)CC2=O)cc(OC)c1OC (configuration not stated) | > 100 | > 100 | > 100 | > 100 | > 100 | > 100 | > 100 | > 100 | > 100
COc1ccc(C2=C(c3cc(OC)c(OC)c(OC)c3)C(=O)CC2O)cc1 (configuration not stated) | > 100 |  | 18.7 (≈ 50.5 µM) | 15 (≈ 40.5 µM) | > 100 | > 100 | 10 (≈ 27 µM) | 3.38 (≈ 9.13 µM) | 10 (≈ 27 µM)
COc1ccc(C2=C(c3cc(OC)c(OC)c(OC)c3)/C(=N\O)CC2O[Si](C)(C)C(C)(C)C)cc1OC (configuration not stated) | 32 (≈ 60.4 µM) | 15 (≈ 28.3 µM) | 60 (≈ 113 µM) | 20 (≈ 37.8 µM) | 36 (≈ 68 µM) | 15 (≈ 28.3 µM) | 70 (≈ 132 µM) |  | 60 (≈ 113 µM)
COc1ccc(C2=C(c3cc(OC)c(OC)c(OC)c3)C(=O)C(OC(C)=O)C2)cc1NC=O (configuration not stated) | 3.27 (≈ 7.18 µM) | 8 (≈ 17.6 µM) | > 100 | < 1 |  | 2 (≈ 4.39 µM) | 4.16 (≈ 9.13 µM) | 5 (≈ 11 µM) | 2 (≈ 4.39 µM)
COc1ccc(C2=C(c3cc(OC)c(OC)c(OC)c3)C(=O)C(OC(C)=O)C2)cc1 (configuration not stated) | 18 (≈ 43.6 µM) | 72 (≈ 175 µM) | > 100 | < 1 | 18 (≈ 43.6 µM) | < 1 |  | < 1 | > 100
COc1ccc(C2=C(c3cc(OC)c(OC)c(OC)c3)/C(=N\O)C(OC(C)=O)C2)cc1 (configuration not stated) | 100 (≈ 234 µM) | 69 (≈ 161 µM) | > 100 | 1 (≈ 2.34 µM) | > 100 | < 1 | 25.6 (≈ 59.9 µM) | < 1 | 
